Most compounds without a hit are left out; they make up all but 2.2% or so of the library.
CAL PDZ FP-1: blocks peptide binding to human CAL PDZ domain; purified CAL PDZ, TMR-peptide fluorescence polarization, 1 h; inhibition, % at 20 µM; hit rate 0.02% among 330,000;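 active = highest replicate inhibition of at least 40%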;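 note: plate controls were DMSO neutral control wells for no effect and unlabeled competitor peptide control wells for full effect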
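Material: tagged CAL PDZ domain; buffer or medium: 25 mM sodium phosphate pH 7.4, 150 mM NaCl, TCEP, IgG, Thesit; compound dosing: single point, 20 µM; schedule: 1 h incubation at room temperature before polarization reading; measured by: FP readout, S and P plane fluorescence; read-out basis: percent inhibition from loss of millipolarization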
CDK5 p35 inh: blocks human CDK5/p35 kinase activity; inhibition, % at 10 µM; hit rate 0.01% among 330,000; Recombinant CDK5/p35, ADP-Glo luminescence, 60 min;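 active = highest replicate inhibition of at least 50% and at least 75% of replicates reaching 50%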;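 note: plate controls were DMSO neutral control for no effect and GW8510 at 10 µM for full effect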
Target sequence (Q00535 whole entry, looked up): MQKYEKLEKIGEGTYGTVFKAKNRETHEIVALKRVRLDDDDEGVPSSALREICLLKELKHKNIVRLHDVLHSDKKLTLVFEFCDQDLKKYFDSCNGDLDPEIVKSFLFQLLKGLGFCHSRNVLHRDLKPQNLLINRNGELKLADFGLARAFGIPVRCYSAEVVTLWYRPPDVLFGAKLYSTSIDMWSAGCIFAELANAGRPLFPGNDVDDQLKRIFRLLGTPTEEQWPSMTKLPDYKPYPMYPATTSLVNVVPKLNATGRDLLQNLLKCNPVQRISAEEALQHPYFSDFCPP
Target sequence (Q15078 whole entry, looked up): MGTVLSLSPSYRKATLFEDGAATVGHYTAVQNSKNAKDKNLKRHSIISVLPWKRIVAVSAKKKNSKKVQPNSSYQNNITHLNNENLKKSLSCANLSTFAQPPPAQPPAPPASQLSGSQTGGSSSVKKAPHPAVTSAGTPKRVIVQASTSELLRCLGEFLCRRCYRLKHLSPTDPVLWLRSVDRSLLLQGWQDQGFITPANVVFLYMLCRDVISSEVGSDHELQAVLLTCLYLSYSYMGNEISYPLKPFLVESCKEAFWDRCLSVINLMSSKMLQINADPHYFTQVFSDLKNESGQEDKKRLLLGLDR
CAL PDZ FP-2: CAL PDZ (human) peptide binding inhibition. purified CAL PDZ, TMR-peptide fluorescence polarization, 1 h. inhibition, % at 24.9 µM. hit rate 0.92% among 300,000. AID 602252;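 active = mean inhibition of at least 30% with at least half of replicates also reaching 30%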;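 note: 0% = DMSO neutral control and 100% = excess unlabeled competitor peptide PRC23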
dFosB act: mouse delta FosB homodimer activation; activation, % at 25 µM; P13346; purified delta FosB, TAMRA-CDK5 oligo fluorescence polarization; percent of positive-control signal above neutral wells; hit rate 0.99% among 340,000;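 active = mean activation above about 17%, with every replicate also reaching it, limit read from the data, passing the limit was not always enough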
DYRK1A inh: Dyrk1A (rat) kinase inhibition. Q63470. ADP-Glo luminescence, NFATc1 peptide. inhibition, % at 12.5 µM. hit rate 0.43% among 310,000; in the data active = inhibition above about 50%;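 note: plate controls were vehicle with enzyme for no effect and no enzyme for full effect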
Rtt109 HAT inh: inhibitors of Candida albicans Rtt109/Vps75 histone acetyltransferase | Q5AAJ8 | purified Rtt109/Vps75, ThioGlo CoA-SH fluorescence, 4 h | inhibition, % at 34.9 µM | hit rate 0.16% among 330,000 | AID 540336;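 active = inhibition of at least 50% in every replicate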
The depositor's hits bear a star; · = not tested or not shown; + = active, no number.

SMILES	CAL PDZ FP-1	CDK5 p35 inh	CAL PDZ FP-2	dFosB act	DYRK1A inh	Rtt109 HAT inh
CCN(CC)C1CCN(C(=O)CCn2nnnc2CN2CCOCC2)C1 (stereo not given)	-2.0	0.0	0.6	0.9	2.0	9.7
Cc1ccc(CN2CCN(c3ccccc3)CC2)o1	0.2	-4.3	-2.5	-3.1	2.8	0.5
Fc1cccc(COc2ccccc2C(=S)N2CCCC2)c1	·	-1.6	43.1*	-5.5	-1.1	-5.4
O=C(Nc1cccc(Cl)c1)Nc1ccc(Cl)cn1	-0.8	1.0	1.7	0.3	-2.5	6.1
CCOC(=O)N1CCN(S(=O)(=O)c2ccc(C(=O)N(CCN(C)C)c3nc4ccc(CC)cc4s3)cc2)CC1	0.3	0.5	0.0	11.6	0.6	-4.2
COc1ccccc1N1CC(C)(C)C(=O)N(C(=O)c2c(F)cccc2Cl)C1=S	-1.1	0.2	81.2*	-10.0	5.7	0.9
CCN(CC)c1ccc2c(-c3ccc(S(=O)(=O)O)cc3S(=O)(=O)[O-])c3ccc(=[N+](CC)CC)cc-3oc2c1	170.9*	10.5	+	62.9*	11.4	0.3
Cn1c(=O)c2c(SCC(=O)Nc3ccccc3F)nc(-c3ccccc3F)nc2n(C)c1=O	-0.4	-0.7	3.8	15.3	-2.0	-3.8
CN(C)C(=O)COC(=O)c1ccccc1Nc1ccc(SC(F)F)cc1	-2.0	0.4	-2.2	-7.1	2.3	5.8
Cc1ccccc1OCC(=O)OCC(=O)c1cc(C)n(C2CC2)c1C	-2.2	0.5	46.5*	-9.5	-8.1	-12.1
N#CC(=Cc1ccncc1)c1ccccc1	0.0	0.5	-5.9	-2.5	-1.0	1.9
Cc1nc2ccccn2c1C(=O)NNS(=O)(=O)c1ccc(C(C)(C)C)cc1	-2.5	-0.1	-0.5	-5.4	-5.3	-6.0
COc1ccc(OC)c(/C=C2\NC(=O)NC2=O)c1	-2.5	-0.7	44.8*	2.4	5.9	·
CCc1cccc(C)c1Nc1nc2ccccc2n2cnnc12	-0.9	-0.7	-13.1	-4.6	-2.1	-2.2
CCC(CC)c1nnc(NC(=O)CCS(=O)(=O)Cc2ccccc2)s1	-0.7	1.3	41.2*	-14.8	4.1	-6.0
CCCCCCC1(C)NC(=O)N(C(C)C(=O)Nc2ccc(N3CCOCC3)cc2)C1=O (stereo not given)	-0.2	-1.2	-7.6	-2.6	·	2.4
COC(=O)C1=C(O)/C(=C\c2ccc(OCC(=O)Nc3ccccc3OC)cc2)N=C1C	0.3	4.1	73.4*	-0.3	-1.8	-0.8
CC1SC(c2ccc(F)cc2)NC1=O (stereo not given)	-1.6	1.6	-1.6	2.2	0.6	·
CNS(=O)(=O)c1cccc(C(=O)NCC(c2ccco2)N(C)C)c1 (stereo not given)	-0.8	-2.5	3.1	-5.5	2.1	-0.7
Cc1cc(NC(=O)CSc2nnc3ccccn23)no1	-0.7	-2.5	78.4*	3.7	3.9	-3.1
Cc1ccccc1NC(=O)Cn1nc(C(=O)O)c2ccccc2c1=O	-1.2	-1.6	-1.4	-4.0	3.8	-2.1
COc1ccc(C2CC(=O)c3cnc(NC(=O)c4ccccc4)nc3C2)c(OC)c1 (stereo not given)	·	1.0	-3.5	1.7	12.4	16.9
CCC1CCc2c(sc(N)c2C(N)=O)C1 (stereo not given)	-1.9	1.3	-0.4	-12.7	3.8	1.0
COc1ccc(OC)c(-c2c3cc(O)c(=O)cc-3oc3cc(O)c(O)cc23)c1	87.0*	4.9	56.9*	46.1*	4.0	0.0
CC(=O)c1cccc(NC(=O)COc2cc3oc(=O)c(CC(C)O)c(C)c3cc2Cl)c1 (stereo not given)	-4.9	2.0	1.9	-16.3	7.7	15.2
SMILES	CAL PDZ FP-1	CDK5 p35 inh	CAL PDZ FP-2	dFosB act	DYRK1A inh	Rtt109 HAT inh
COc1ccc(CC(NC(C)=O)C(=O)NC2CCN(C(=O)c3ccc([N+](=O)[O-])cc3)CC2)cc1OC (stereo not given)	16.3	1.0	76.6*	-2.6	-9.1	-0.9
Cc1cc2ccccc2n1CCNCc1c(C(=O)N2CCOCC2)nc2ccccn12	-0.2	-1.3	82.2*	-7.2	-2.8	-9.9
COc1ccc(C)cc1NC(=O)Nc1ccc(Br)cn1	-0.3	-3.7	46.4*	-1.1	-4.5	0.2
CC(=O)c1ccc(NC(=O)c2cccs2)cc1	-2.6	-0.1	·	-7.8	1.4	5.3
CCOc1ccccc1N=Nc1c(C)[nH]n(C(N)=S)c1=O	·	-0.6	37.3*	-9.6	2.5	-0.4
COc1ccc(C)cc1S(=O)(=O)NCC(c1ccc2c(c1)OCO2)N1CCOCC1 (stereo not given)	-1.8	-1.4	-0.8	-5.9	5.2	3.2
Cc1nn(S(=O)(=O)c2ccc(C(C)C)cc2)c(C)c1S(=O)(=O)N1CCOCC1	-1.5	0.1	-2.6	-4.2	-1.8	54.3*
N=C1/C(=C\c2ccc(-c3ccc(C(=O)O)cc3)o2)C(=O)N=C2SC=C(c3ccccc3)N12	12.0	4.4	78.3*	-7.9	-7.7	-15.9
CCOc1ccc(S(=O)(=O)NCCC(=O)Nc2cccc(C(=O)OC)c2)cc1	-2.5	-2.5	-0.7	-5.5	0.2	53.9*
COc1ccc(-c2nc(CS(=O)CC(=O)NC(C)CCc3ccccc3)c(C)o2)cc1OC (stereo not given)	0.4	1.4	45.0*	-4.9	1.4	7.3
N=c1sccn1CC(=O)Nc1cccc(Oc2ccccc2)c1	·	0.5	38.1*	-16.0	2.6	-0.6
O=C(NCCCCNC(=O)c1ccccc1F)c1ccccc1F	-0.9	-0.8	-5.0	-0.6	·	1.5
CC(=O)N1CCN(c2ccc(NC(=O)c3ccc(Cl)cc3)cc2)CC1	-3.7	0.7	1.5	-1.4	-2.9	14.5
COc1nc(Nc2ccc([N+](=O)[O-])cc2)nc(NC2CCCCC2)n1	-3.0	0.2	-0.3	28.9*	-5.2	·
COCCCn1c(SC(C)C(=O)Nc2c(C)n(C)n(-c3ccccc3)c2=O)n[nH]c1=O (stereo not given)	-0.3	0.4	43.0*	-3.7	-3.8	-7.9
Cc1ccc(S(=O)(=O)N2CCCCC2)cc1NC(=O)COc1ccccc1F	-1.4	-0.7	·	-6.8	1.1	4.2
COc1ccc(NC(=O)N2CCNC(=O)C2CC(=O)Nc2ccc(F)cc2)cc1 (stereo not given)	-0.5	0.4	-3.6	-0.4	·	3.7
N#C/C(=C\c1ccncc1)c1nc2c(s1)CCCC2	-3.6	0.3	-4.1	1.4	-81.7	57.5*
Cc1cc(C)cc(N=Cc2c(O)c3ccccc3oc2=O)c1	-0.8	0.0	-2.0	-16.9	·	-5.0
Cn1c(=O)c([N+](=O)[O-])c(NCC2CCCO2)c2ccccc21 (stereo not given)	-0.6	0.2	72.6*	-5.2	9.6	5.9
CN(C)CCNc1nc(S(=O)(=O)c2ccccc2)c(Cl)s1	-0.9	0.0	82.6*	3.1	·	0.2
COc1cccc(C(C(=O)NC2CCCC2)N(CCC(C)C)C(=O)CCC(=O)Nc2cc(C)on2)c1 (stereo not given)	-0.9	-2.1	0.0	-15.5	-5.1	50.2*

Assay outcomes: PubChem, Broad Institute
